Six molecules from ChEMBL document CHEMBL1139962, “Synthesis and anthelmintic activity of cyclohexadepsipeptides with cyclohexylmethyl side chains” (Bioorg Med Chem Lett, 2007) can be followed below.

Series [1] in a line: Partition coefficient, log P at pH 2.3. The format is physicochemical. The note with it: octanol/water.
Series [2] deals with Haemonchus contortus. Nature of the series: Anthelmintic activity against Haemonchus contortus Rudolphi L3 larvae infected sheep assessed as reduction of faecal egg counts at 5 mg/kg, po. The format is functional, Feces. On the set-up: scale not given: the % may be the effect or the level left. A digest of the protocol: (§1)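 Sheep experimentally infected with Haemonchus contortus Rudolphi L3 larvae; dosed after the parasite's prepatency period ended. Compound given orally in gelatine capsules. Faecal egg counts by McMaster method (Wetzel modification) on freshly obtained faeces, counted at regular intervals before and after treatment; activity expressed as reduction in egg counts.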

Series [3] deals with Haemonchus contortus. The series is described as follows: Anthelmintic activity against Haemonchus contortus Rudolphi L3 larvae infected sheep assessed as reduction of faecal egg counts at 0.50 mg/kg, po. The format is functional, Feces. On the set-up: scale not given: the % may be the effect or the level left. The note with it: dose 0.5 mg/kg. The method, boiled down:
as §1

Series [4] has as its system Haemonchus contortus. The series is described as follows: Anthelmintic activity against Haemonchus contortus Rudolphi L3 larvae infected sheep assessed as reduction of faecal egg counts at 0.25 mg/kg, po. The format is functional, Feces. On the set-up: scale not given: the % may be the effect or the level left. The method, boiled down:
as §1

By logP is commonly meant the decadic logarithm of the partition coefficient of the neutral form, usually between octanol and water. In series [1], `CC[C@@H](C)[C@H]1C(=O)O[C@H](C(C)C)C(=O)N(C)[C@@H](Cc2ccccc2)C(=O)O[C@H](C(C)C)C(=O)N(C)[C@@H]([C@H](C)CC)C(=O)O[C@H](C(C)C)C(=O)N1C` returned a logP of 5.46. Besides, the Activity entry in the series with Haemonchus contortus [2] is on record as “>=95%”.
In series [1], `CC[C@@H](C)[C@H]1C(=O)O[C@H](C(C)C)C(=O)N(C)[C@@H](CC2CCCCC2)C(=O)O[C@H](C(C)C)C(=O)N(C)[C@@H]([C@H](C)CC)C(=O)O[C@H](C(C)C)C(=O)N1C` displayed a logP of 6.3. Further, the Activity in the series with Haemonchus contortus [3] is 75%.
With `CC[C@@H](C)[C@H]1C(=O)O[C@H](C)C(=O)N(C)[C@@H](Cc2ccccc2)C(=O)O[C@H](C)C(=O)N(C)[C@@H]([C@H](C)CC)C(=O)O[C@H](C)C(=O)N1C`, the Activity in the series on Haemonchus contortus [4] came to 50%. Also, the logP in series [1] came to 4.28.
The like results for `CC[C@@H](C)[C@H]1C(=O)O[C@H](C)C(=O)N(C)[C@@H](CC2CCCCC2)C(=O)O[C@H](C)C(=O)N(C)[C@@H]([C@H](C)CC)C(=O)O[C@H](C)C(=O)N1C` were, in that order, “>=95%” and 4.91.
As to `CC(C)C[C@H]1C(=O)O[C@H](Cc2ccccc2)C(=O)N(C)[C@@H](CC(C)C)C(=O)O[C@H](C)C(=O)N(C)[C@@H](CC(C)C)C(=O)O[C@H](C)C(=O)N1C`, the logP in series [1] worked out at 4.63. Moreover, the Activity entry with Haemonchus contortus [2] was “<=50%”.
Take `CC(C)C[C@H]1C(=O)O[C@H](CC2CCCCC2)C(=O)N(C)[C@@H](CC(C)C)C(=O)O[C@H](C)C(=O)N(C)[C@@H](CC(C)C)C(=O)O[C@H](C)C(=O)N1C`: the Activity in the series on Haemonchus contortus [4] is 75%. The molecule also returned a log partition coefficient (logP) in series [1] of 5.57.
